Activity calls are given as the source filed them. No cut-off for these calls is given here.
How the values were obtained:
[1] = system: Mus musculus; assay: (§1) Effect on pentobarbitol anesthesia (antagonist activity) in mice by intravenous (iv) administration relative to TRH; type: functional
Method in brief: (§2)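 Mouse CNS assay run by the method of an earlier report. Potency ratio to TRH derived from dose-response data by parallel line assay.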

[2] = system: Mus musculus; assay: (§3) Effect on reserpine-induced hypothermia (antagonist activity) in mice by intraperitoneal (ip) administration relative to TRH; type: functional; method in brief: as §2
[3] = system: Mus musculus; assay: Evaluated for the effect on spontaneous locomotor activity in mice by intraperitoneal (ip) administration relative to TRH
[4] = system: Mus musculus; assay: as §1; type: functional, organism-based
Method in brief: (§4)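 Mouse CNS tests followed methods from the authors' earlier paper. The potency ratio versus TRH comes from dose-response data for the test compound and TRH using the parallel line assay method.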

[5] = system: Mus musculus; assay: as §3; type: functional, organism-based; method in brief: as §4
[6] = system: Mus musculus; assay: Toxicity and mortality indicates the number of dead animals / number of animals used at dose of 500 mg/kg by administering intravenously (iv) in 3 mice.; type: organism-based; parameters: dose 500 mg/kg, route intravenous; conditions: in vivo
Method in brief: (§5)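 Acute toxicity in male Std/ddY mice (26-28 g), three to 10 per group. Compound dissolved in physiological saline and given as a single iv dose of 500 mg/kg. Animals observed for 1 week at 23-24 °C. Mortality recorded as dead/used.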

[7] = system: Mus musculus; assay: Evaluated for the effect on spontaneous locomotor activity in mice by intraperitoneal (ip) administration relative to TRH; remark: listed apart in the source
[8] = system: Rattus norvegicus; assay: The thyrotropin (TSH) releasing activity was measured as serum TSH at 0.5 ug/rat dose (i.v.); type: functional, organism-based
Method in brief: (§6)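 TSH release test in rats run as in the authors' earlier paper. Peptide given iv as μg/rat doses, 4–7 rats per group with a control group. Serum TSH reported in μg/100 mL as mean ± SE. Potency ratio versus TRH from parallel-line analysis of dose-response curves. Groups compared with control by two-tailed Student's t test.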

[9] = system: Rattus norvegicus; assay: The thyrotropin (TSH) releasing activity was measured as serum TSH at 0.03125 ug/rat dose (i.v.); type: functional, organism-based; method in brief: as §6
[10] = Evaluated for the potency ratio from the dose-response curve of TRH and compound by the parallel line assay method.; type: functional; method in brief: as §6
[11] = system: Rattus norvegicus; assay: The thyrotropin (TSH) releasing activity was measured as serum TSH at 0.125 ug/rat dose (i.v.); type: functional, organism-based; method in brief: as §6
[12] = system: Mus musculus; assay: Toxicity and mortality indicates the number of dead animals / number of animals used at the compound dose of 500 mg/kg by administering intravenously (iv) in 3 mice; type: functional; method in brief: as §5
[13] = system: Mus musculus; assay: Effect on reserpine-induced hypothermia (antagonist activity) in mice by intraperitoneal (ip) administration relative to TRH; Nonactive; type: functional; method in brief: as §2
[14] = system: Mus musculus; assay: Toxicity and mortality indicates the number of dead animals / number of animals used at the compound dose of 500 mg/kg by administering intravenously (iv) in mice.; type: organism-based; parameters: dose 500 mg/kg, route intravenous; conditions: in vivo; method in brief: as §5
[15] = system: Mus musculus; assay: Effect on pentobarbitol anesthesia (antagonist activity) in mice by intravenous (iv) administration relative to TRHC; Not active; type: functional, organism-based; method in brief: as §4
[16] = system: Mus musculus; assay: Evaluated for the effect on spontaneous locomotor activity in mice by intraperitoneal (ip) administration relative to TRHV; Not active

Structure (SMILES)	Activity [1]	Activity [4]	Activity [5]	Mortality [6]	Activity [7]	other results
NC(=O)[C@@H]1CCCN1C(=O)[C@H](Cc1c[nH]cn1)NC(=O)[C@@H]1CC(=O)N(Cc2ccccc2)C(=O)N1 [listing 1 of 2 here]	1.4					Activity [2]: 6.8; Activity [3]: 2.3
NC(=O)[C@@H]1CCCN1C(=O)[C@H](Cc1c[nH]cn1)NC(=O)C1CC(=O)N(CCO)C(=O)N1 (mixture of isomers)		inactive	inactive	0	inactive	
C=CCN1C(=O)C[C@@H](C(=O)N[C@@H](Cc2c[nH]cn2)C(=O)N2CCC[C@H]2C(N)=O)NC1=O [listing 1 of 2 here]				1		
CC(C)N1C(=O)C[C@@H](C(=O)N[C@@H](Cc2c[nH]cn2)C(=O)N2CCC[C@H]2C(N)=O)NC1=O [listing 1 of 2 here]	1.9					Activity [2]: 11.5; Activity [3]: 5
NC(=O)[C@@H]1CCCN1C(=O)[C@H](Cc1c[nH]cn1)NC(=O)C1=NC(=O)NC(=O)C1	1.3			0		Activity [2]: 5.5; Activity [3]: 3.1
CN1C(=O)C[C@@H](C(=O)N[C@@H](Cc2c[nH]cn2)C(=O)N2CCC[C@H]2C(N)=O)N(C)C1=O [listing 1 of 2 here]	1.2					Activity [2]: 0.5; Activity [3]: 0.4
NC(=O)[C@@H]1CCCN1C(=O)[C@H](Cc1c[nH]cn1)NC(=O)[C@@H]1CCC(=O)N1						Serum TSH [8]: 351 µg 100ml-1; Serum TSH [9]: 59.1 µg 100ml-1; Ratio [10]: 1; Serum TSH [11]: 115 µg 100ml-1
CN1C(=O)C[C@@H](C(=O)N[C@@H](Cc2c[nH]cn2)C(=O)N2CCC[C@@H]2C(N)=O)NC1=O		inactive	inactive	0	inactive	
CN(C)C(=O)[C@H]1CCCN1C(=O)[C@@H](Cc1c[nH]cn1)NC(=O)[C@@H]1CC(=O)N(C)C(=O)N1		inactive	inactive	0	inactive	
CCCCN1C(=O)C[C@@H](C(=O)N[C@@H](Cc2c[nH]cn2)C(=O)N2CCC[C@H]2C(N)=O)NC1=O [listing 1 of 2 here]	0.8					Activity [2]: 1.8; Activity [3]: 1.2
CCCN1C(=O)C[C@@H](C(=O)N[C@@H](Cc2c[nH]cn2)C(=O)N2CCC[C@H]2C(N)=O)NC1=O [listing 1 of 2 here]				0		
CN1C(=O)N(Cc2ccccc2)C(=O)CC1C(=O)N[C@@H](Cc1c[nH]cn1)C(=O)N1CCC[C@H]1C(N)=O (mixture of isomers)		inactive	inactive	0	inactive	
CCC[C@H](NC(=O)[C@@H]1CC(=O)N(C)C(=O)N1)C(=O)N1CCC[C@@H]1C(N)=O		inactive	inactive	0	inactive	
CN1C(=O)C[C@@H](C(=O)N[C@@H](Cc2c[nH]cn2)C(=O)N2CCC[C@H]2C(N)=O)N(C)C1=O [listing 2 of 2 here]				0		
CN1C(=O)C[C@@H](C(=O)N[C@H](Cc2c[nH]cn2)C(=O)N2CCC[C@@H]2C(=O)O)NC1=O		inactive	inactive	0	inactive	
CCCCCN1C(=O)C[C@@H](C(=O)N[C@@H](Cc2c[nH]cn2)C(=O)N2CCC[C@H]2C(N)=O)NC1=O [listing 1 of 2 here]	0.4					
CN1C(=O)C[C@@H](C(=O)N[C@@H](Cc2c[nH]cn2)C(=O)N2CCC[C@H]2C(N)=O)NC1=O	28.1					Activity [2]: 89.4; Mortality [12]: 0; Activity [3]: 60.6
CCCCCN1C(=O)C[C@@H](C(=O)N[C@H](Cc2c[nH]cn2)C(=O)N2CCC[C@@H]2C(N)=O)NC1=O			inactive		inactive	
CN1C(=O)C[C@@H](C(=O)N[C@H](Cc2c[nH]cn2)C(=O)N2CCC[C@H]2C(N)=O)NC1=O		inactive	inactive	0	inactive	
CN1C(=O)C[C@@H](C(=O)N[C@H](Cc2c[nH]cn2)C(=O)OCc2ccccc2)NC1=O		inactive	inactive	0	inactive	
CCCCN1C(=O)CC(C(=O)N[C@@H](Cc2c[nH]cn2)C(=O)N2CCC[C@H]2C(N)=O)N(C)C1=O (stereo partly drawn)		inactive	inactive	0	inactive	

Structure (SMILES)	Activity [1]	Activity [4]	Activity [5]	Mortality [6]	Activity [7]	other results
Cn1c(=O)cc(C(=O)N[C@@H](Cc2c[nH]cn2)C(=O)N2CCC[C@@H]2C(N)=O)[nH]c1=O	0.4		inactive	0	inactive	
NC(=O)[C@@H]1CCCN1C(=O)[C@H](Cc1c[nH]cn1)NC(=O)C1CC(=O)N(CCOCc2ccccc2)C(=O)N1 (mixture of isomers)	0.4			0	inactive	Activity [2]: 1.1
CC(C)N1C(=O)C[C@@H](C(=O)N[C@@H](Cc2c[nH]cn2)C(=O)N2CCC[C@H]2C(N)=O)NC1=O [listing 2 of 2 here]				0		
CN1C(=O)NC(=O)C[C@H]1C(=O)N[C@@H](Cc1c[nH]cn1)C(=O)N1CCC[C@H]1C(N)=O				0		
CCCN1C(=O)C[C@@H](C(=O)N[C@@H](Cc2c[nH]cn2)C(=O)N2CCC[C@H]2C(N)=O)NC1=O [listing 2 of 2 here]						Activity [3]: 0.7
COC(=O)[C@@H](Cc1c[nH]cn1)NC(=O)[C@@H]1CC(=O)N(C)C(=O)N1		inactive	inactive	0	inactive	
CCCCN1C(=O)C[C@@H](C(=O)N[C@@H](Cc2c[nH]cn2)C(=O)N2CCC[C@H]2C(N)=O)NC1=O [listing 2 of 2 here]				1		
CN1C(=O)C[C@@H](C(=O)N[C@H](Cc2c[nH]cn2)C(=O)O)NC1=O		inactive	inactive	0	inactive	
CN1C(=O)NC(=O)C[C@H]1C(=O)N[C@H](Cc1c[nH]cn1)C(=O)N1CCC[C@@H]1C(N)=O		inactive	inactive		inactive	
NCCN1C(=O)CC(C(=O)N[C@@H](Cc2c[nH]cn2)C(=O)N2CCC[C@H]2C(N)=O)NC1=O (mixture of isomers)		inactive	inactive	0	inactive	
NC(=O)[C@@H]1CCCN1C(=O)[C@H](Cc1c[nH]cn1)NC(=O)[C@@H]1CC(=O)N(CCF)C(=O)N1 [listing 1 of 2 here]	1.2					Activity [2]: 4.1; Activity [3]: 0.9
CNC(=O)[C@H]1CCCN1C(=O)[C@@H](Cc1c[nH]cn1)NC(=O)[C@@H]1CC(=O)N(C)C(=O)N1	0.6			0		Activity [13]: 0.9; Activity [3]: 0.4
CC(=O)O.CCCCCCCCCCCCCCCCCCN1C(=O)C[C@@H](C(=O)N[C@@H](Cc2c[nH]cn2)C(=O)N2CCC[C@H]2C(N)=O)NC1=O						Mortality [14]: 1
NC(=O)[C@@H]1CCCN1C(=O)[C@H](Cc1c[nH]cn1)NC(=O)[C@@H]1CC(=O)N(CCF)C(=O)N1 [listing 2 of 2 here]				1		
CCCCCCCCCCCCCCCCCCN1C(=O)C[C@@H](C(=O)N[C@H](Cc2c[nH]cn2)C(=O)N2CCC[C@@H]2C(N)=O)NC1=O		inactive	inactive		inactive	
C=CCN1C(=O)C[C@@H](C(=O)N[C@@H](Cc2c[nH]cn2)C(=O)N2CCC[C@H]2C(N)=O)NC1=O [listing 2 of 2 here]	4.4					Activity [2]: 4.7; Activity [3]: 5.7
NC(=O)[C@@H]1CCCN1C(=O)[C@H](Cc1c[nH]cn1)NC(=O)[C@@H]1CC(=O)N(CC(=O)O)C(=O)N1	0.1			0	inactive	Activity [2]: 0.1
CCCCCN1C(=O)C[C@@H](C(=O)N[C@@H](Cc2c[nH]cn2)C(=O)N2CCC[C@H]2C(N)=O)NC1=O [listing 2 of 2 here]				2		
CN1C(=O)C[C@@H](C(=O)N[C@H](Cc2c[nH]cn2)C(=O)N2CCC[C@@H]2C(=O)OCc2ccccc2)NC1=O.Cl			inactive	3		Activity [15]: inactive; Activity [16]: inactive
NC(=O)[C@@H]1CCCN1C(=O)[C@H](Cc1c[nH]cn1)NC(=O)[C@@H]1CC(=O)N(Cc2ccccc2)C(=O)N1 [listing 2 of 2 here]				3		
